Rad51 HR inh: blocks human Rad51 in homologous recombination | hit rate 0.085% among 200,000 | hRad51 DNA strand exchange, fluorescence dequenching | Q06609 | inhibition, % at 10 µM;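 active = inhibition above 40% at the single screening dose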;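 also: 0% = DMSO control wells and 100% = blanks with heterologous ssDNA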
Target sequence (Q06609 whole entry, looked up): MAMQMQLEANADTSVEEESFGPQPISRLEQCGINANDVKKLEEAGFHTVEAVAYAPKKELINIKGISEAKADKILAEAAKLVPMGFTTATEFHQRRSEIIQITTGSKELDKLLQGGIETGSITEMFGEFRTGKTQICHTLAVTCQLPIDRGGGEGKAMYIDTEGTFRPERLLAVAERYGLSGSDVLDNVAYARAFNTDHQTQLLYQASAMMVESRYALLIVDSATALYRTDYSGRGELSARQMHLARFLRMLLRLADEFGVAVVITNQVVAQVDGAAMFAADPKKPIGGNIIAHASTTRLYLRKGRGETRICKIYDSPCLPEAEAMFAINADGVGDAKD
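Test system: preformed human Rad51 ssDNA filaments. Compound dosing: single dose, 10 µM final compound. Incubation: filaments 15 min 37 °C, then compound 30 min. Technique: FRET fluorescence dequenching, excitation 485 nm, emission 520 nm. Read-out basis: percent inhibition from fluorescence, normalised to plate control and blank means. Benchmarks: plate controls and plate blanks.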
m-calpain inh: inhibitors of pig calpain II; purified calpain II, fluorogenic peptide substrate, 30 min; inhibition, % at 16 µM; hit rate 0.37% among 220,000;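 active = inhibition above about 50%, limit read from the data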
PMI act satM6P: increases human PMI activity with near-saturating mannose 6-phosphate; P34949; activation factor at 20 µM; hit rate 0.34% among 190,000; coupled PMI enzyme assay, resazurin fluorescence, 20 min; stronger effect = higher value; 1 = untreated enzyme, 0 = substrate-free blank;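 active = activation factor of 2 or more at 20 µM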
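assay system = human phosphomannose isomerase with PGI, G6PDH, diaphorase coupling enzymes | quantity = 15 ng/mL PMI | incubation = enzyme reaction with compound 20 min at room temperature | medium = HEPES pH 7.4 buffer with MgCl2 and Tween-20 | compound dosing = one concentration, 20 µM, in 1% DMSO | measured by = Diaphorase-driven resazurin-to-resorufin fluorescence, excitation 544, emission 590 nm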
Efa HMGR inh: blocks class II HMG-CoA reductase of Enterococcus faecalis | AID 1066 | hit rate 0.41% among 190,000 | purified E. faecalis HMGR, NADPH absorbance 340 nm kinetic | inhibition, % at 10 µM;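 active = inhibition above a set limit, the median over all tested compounds plus 3 SD, cut at about 9.5% in these data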;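 also: enzyme runs in reverse so mevalonate oxidation gives rising NADPH absorbance; 0% = complete reaction with DMSO and 100% = background rate lacking mevalonate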
PMI activator: phosphomannose isomerase (human) activation; P34949; purified human PMI, coupled resazurin fluorescence, 20 min; stronger effect = higher value; 1 = vehicle control, 0 substrate-free wells; activation factor at 20 µM; hit rate 0.005% among 190,000; AID 1214;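 active = activation factor of 2 or more at 20 µM, relative to plate controls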
* marks the source's active call; other numbers are inactive results; i = inactive; · = not tested or not shown. This is a sample that favours compounds with a hit; in the whole collection about 1.1% have one here.

SMILES | Rad51 HR inh | m-calpain inh | PMI act satM6P | Efa HMGR inh | PMI activator
O=C1C(Cl)=C(Nc2ccccc2)C(=O)c2ccccc21 | 6 | 43 | 0.5 | 1 | 1
O=C(OCc1nnc(-c2ccccc2)o1)c1ccc2c(c1)OCO2 | -1 | 72* | 1 | -4 | 1
CC(C)CN1CCN(Cc2nc(C(C)C)cs2)CC1CCO (stereo not given) | · | 2 | 1 | 11* | 1
O=C(NN1CCOCC1)c1ccc(Cl)s1 | -9 | 10 | 1.1 | -3 | 1
C1=C(c2ccccc2)Nc2ccccc2N=C1c1ccccc1 | 1 | 26 | 1 | -4 | 1
COc1ccc(C(=O)NNc2ccccc2)cc1OC | 3 | -29 | 2.2* | 3 | 1.4
O=C(Nc1ccccc1)Nc1ccc(C(=O)N2CCCC2)cc1 | · | -15 | 1 | 9.6* | 1
COc1cc(C(=O)Nc2cccc(C)c2C)c(Br)c(OC)c1OC | 48* | 0 | 0.9 | -4 | 0.9
CC(C)c1onc(C(=O)Nc2cccc(Cl)c2)c1[N+](=O)[O-] | 8 | 84* | 1 | 6 | 1
COc1cccc(NC(=S)NCCC(c2ccccc2)c2ccccc2)c1 | · | 56* | 1 | 0 | 1
Cc1ccnc(NC(=O)CCC(=O)N(CC(=O)NC2CCCCC2)Cc2ccc3c(c2)OCO3)c1 | · | · | 1 | · | 0.9
COc1ccc(OC)c(CNc2ccc([N+](=O)[O-])cc2C)c1 | -2 | 51* | 0.9 | -4 | 1
O=C(O)CCCNC(=O)CCCn1nnc2ccccc2c1=O | · | -16 | · | · | ·
CC(=O)Nc1nnc(C2=COCCO2)o1 | -2 | 11 | 1 | 10* | 1
Cn1c(=S)n(C)c2ccccc21 | -14 | 7 | 1 | 2 | 1
Cn1nc(C(F)(F)F)c2cc(NC(=O)OCc3ccc(F)cc3)sc21 | 1 | 90* | 0.8 | 4 | 0.8
C[C@H]1[C@H](C)CC[C@]2(C(=O)O)CC[C@]3(C)C(=CC[C@@H]4[C@@]5(C)C[C@@H](O)[C@H](O)C(C)(C)[C@@H]5CC[C@]43C)[C@H]12 | 12 | -90 | 1.1 | 18* | 1.2
CC1=CC(C)(C)N(C(=O)C(C)N2C(=O)c3ccccc3C2=O)c2ccc(C)cc21 (stereo not given) | 10 | 19 | 1 | 2 | 1
COC(=O)CCC(=O)NC(=S)Nc1ccc(S(=O)(=O)Nc2cc(OC)nc(OC)n2)cc1 | · | 17 | 1 | -1 | 1
Cc1ccc(C(=O)COC(=O)c2cc(=O)[nH]c3ccccc23)cc1C | 1 | -52 | 1 | -5 | 1
CCCCn1c(-c2csc3c2CCC(C)C3)n[nH]c1=S (stereo not given) | 0 | 66* | 0.9 | 1 | 0.8
Cc1ccc(CNc2nc(Cl)c(C#N)s2)cc1 | 8 | 76* | 1 | 3 | 0.9
CCOC(=O)N1CCN(c2ccc(C(=O)c3cccc(F)c3)cc2)CC1 | -1 | 58* | 1 | -4 | 1
O=C(NCCc1csc(-c2cccnc2)n1)c1ccc(Br)o1 | -4 | 99* | 1 | -3 | 0.9
CO/N=C/c1ccc(Sc2ccccc2N)c([N+](=O)[O-])c1 | 1 | 62* | 0.7 | -2 | 0.8
SMILES | Rad51 HR inh | m-calpain inh | PMI act satM6P | Efa HMGR inh | PMI activator
CC(=O)NC1C(Oc2cccc(C)c2)OC2COC(c3ccco3)OC2C1O (stereo not given) | 7 | 3 | 1 | -5 | 1
C/C(=N\Nc1ccc(F)cc1F)c1ccccc1O | 8 | 15 | 2.3* | -13 | 1.7
COc1ccc(CCNC(=O)c2ccccc2Cl)cc1OC | -4 | -23 | 1 | 18* | 1
CCN(CC)S(=O)(=O)c1ccc2oc(C(=O)NCc3ccc(C)cc3)c(C)c2c1 | 3 | 63* | 0.8 | -5 | 0.8
Clc1cccc(/C(Cc2nc3ccccc3[nH]2)=N\Nc2ccccc2)c1 | 1 | 26 | 2.5* | -4 | 1.7
COc1ccc(N(CC(=O)Nc2cc(C)cc(C)c2)S(=O)(=O)c2ccccc2[N+](=O)[O-])c(OC)c1 | 1 | -119 | 0.9 | 9.9* | 0.9
O=C(NNc1cccc(Cl)n1)c1cccnc1Cl | · | 16 | 1 | -6 | 1.1
CCOC(=O)Cc1nn(Cc2ccc(Cl)cc2)c(=O)c2ccccc12 | 3 | 1 | 0.9 | -5 | 1
O=C(Cn1c(=O)sc2ccccc21)Nc1ccc(O)cc1 | -24 | 4 | 1 | -4 | 1.1
COc1ccccc1CNCc1cc(OC)c(OC)c(OC)c1 | -16 | 8 | 1.1 | -6 | 1.1
CC(C)(C)c1nc(S(=O)(=O)c2ccc(Cl)cc2)c(N2CCOCC2)o1 | -3 | -60 | 2.1* | -5 | 1.6
Brc1ccc(CSc2nnc3ccccn23)cc1 | 2 | -21 | 0.8 | 15* | 1.1
COc1cc(CNC(C)(C)C)cc(Br)c1OCc1cccs1 | -1 | 1 | 1 | 2 | 1
COc1ccc2c(c1)C(=O)CC(O)(C(F)F)O2 (stereo not given) | · | 51* | · | · | ·
O=C(N/N=C/C(Cl)=C/c1ccccc1)c1cnccn1 | 0 | -12 | 1 | 14* | 1
CC(C)(C)C1CCC(=NNC(=S)NCc2ccccc2)CC1 (stereo not given) | 9 | 43 | 2* | 0 | 1.8
CCC(C)[C@H](Nc1nc(-c2ccccc2)nc2c1oc1ccccc12)C(=O)O (stereo not given in full) | -7 | -14 | 1.1 | 2 | 1
CCOC(=O)/C(C#N)=C/C1=C(N2CCOCC2)CC(C)(C)OC1 | -8 | 0 | · | · | ·
CCC(CC)C(=O)c1c[nH]c(C(=O)NCc2ccco2)c1 | 7 | -7 | 0.8 | -11 | 0.9
COc1ccc2nc(N/C(N)=N/S(C)(=O)=O)nc(C)c2c1 | · | -12 | · | · | ·
COc1ccc(-c2nc3ccccc3c(=O)o2)cc1OC | 0 | -27 | 1.1 | -1 | 1
Cc1ccc(S(=O)(=O)N2CCN(C(C)C(=O)Nc3ccccc3-c3ccccc3)CC2)cc1 (stereo not given) | 5 | 41 | 1 | -1 | 0.9
O=C(O)c1ccc(N/N=C/c2ccc(-c3ccccc3)cc2)cc1 | 8 | 8 | 2.4* | 2 | 1.6
COc1oc(-c2ccc(Cl)cc2)nc1C(F)(F)F | -8 | -19 | 1.4 | 21* | 1.4
CN(Cc1nc(-c2cnccn2)no1)CC1(c2ccccc2)CC1(C)C (stereo not given) | · | 18 | 1 | -3 | 1.1
COc1ccc(-c2nc(CN3CCCCC3c3nccn3C)c(C)o2)c(C)c1C (stereo not given) | 3 | 23 | 1 | 0 | 0.9
COc1ccc(S(=O)(=O)N2CC=C(C(=O)Nc3ccc(NC(C)=O)cc3)CC2)cc1 | 14 | -7 | 1 | 22* | 1.1

Source: PubChem BioAssay (several laboratories)
